Data taken from ChEMBL document CHEMBL4033799, “Stable and Long-Lasting, Novel Bicyclic Peptide Plasma Kallikrein Inhibitors for the Treatment of Diabetic Macular Edema” (J Med Chem, 2018).

Tests used:
[1] = biological target: T1, Coagulation factor XII (Homo sapiens, UniProt P00748); experiment: Inhibition of human factor 12a using fluorogenic peptide as substrate by fluorescence based assay
T1 sequence (P00748 whole entry): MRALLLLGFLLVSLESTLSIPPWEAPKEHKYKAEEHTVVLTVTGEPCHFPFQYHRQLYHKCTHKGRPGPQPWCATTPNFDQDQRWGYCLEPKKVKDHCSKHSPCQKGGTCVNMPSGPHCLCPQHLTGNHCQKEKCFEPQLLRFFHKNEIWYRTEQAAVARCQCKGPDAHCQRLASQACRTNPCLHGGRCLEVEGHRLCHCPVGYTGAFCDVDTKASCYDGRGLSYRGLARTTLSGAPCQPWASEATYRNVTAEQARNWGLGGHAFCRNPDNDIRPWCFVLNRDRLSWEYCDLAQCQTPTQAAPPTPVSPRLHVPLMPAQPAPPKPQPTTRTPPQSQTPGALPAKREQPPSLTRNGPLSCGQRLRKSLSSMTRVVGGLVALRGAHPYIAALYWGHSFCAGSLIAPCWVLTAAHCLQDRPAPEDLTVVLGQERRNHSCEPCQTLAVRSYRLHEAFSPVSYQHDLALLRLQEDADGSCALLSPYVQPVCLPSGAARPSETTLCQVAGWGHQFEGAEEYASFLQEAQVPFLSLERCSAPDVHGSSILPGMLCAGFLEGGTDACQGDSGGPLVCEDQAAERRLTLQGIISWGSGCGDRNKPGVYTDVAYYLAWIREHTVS
How it was run: (§1)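 Human serine proteases were assayed with substrates and conditions set by each supplier's recommendations. Peptides were first screened at 50 μM. Where inhibition was detected, Ki was determined from activity across peptide concentrations using a tight-binding rate equation.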

[2] = Inhibition of cynomolgus monkey plasma kallikrein using fluorogenic H-Pro-Phe-Arg-AMC peptide as substrate preincubated for 15 mins followed by substrate addition measured by fluorescence-based assay; conditions: read-out: Ki(app)
[3] = Inhibition of rabbit plasma kallikrein using fluorogenic H-Pro-Phe-Arg-AMC peptide as substrate preincubated for 15 mins followed by substrate addition measured by fluorescence-based assay; parameters: species or system Oryctolagus cuniculus; conditions: read-out: Ki(app)
How it was run: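 Assays ran at 25 °C in 50 mM Tris-HCl, 250 mM NaCl, 1.5 μM BSA, pH 7.5. PKal (nominal 1–2 nM) was preincubated 15 min with serially diluted peptide. […] Human PKal was purified from plasma; rat PKal was made in-house or bought; other species were purified in-house from kaolin-activated plasma.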

[4] = Inhibition of dog plasma kallikrein using fluorogenic H-Pro-Phe-Arg-AMC peptide as substrate preincubated for 15 mins followed by substrate addition measured by fluorescence-based assay; conditions: read-out: Ki(app)
[5] = biological target: Kallikrein-1 (Homo sapiens, UniProt P06870); experiment: Inhibition of recombinant human C-terminal His-tagged KLK1 (1 to 262 residues) expressed in HEK293 cells using fluorogenic PFR-AMC peptide as substrate by fluorescence based assay; how it was run: as §1
Kallikrein-1, sequence (P06870 whole entry, the tested form may be a part): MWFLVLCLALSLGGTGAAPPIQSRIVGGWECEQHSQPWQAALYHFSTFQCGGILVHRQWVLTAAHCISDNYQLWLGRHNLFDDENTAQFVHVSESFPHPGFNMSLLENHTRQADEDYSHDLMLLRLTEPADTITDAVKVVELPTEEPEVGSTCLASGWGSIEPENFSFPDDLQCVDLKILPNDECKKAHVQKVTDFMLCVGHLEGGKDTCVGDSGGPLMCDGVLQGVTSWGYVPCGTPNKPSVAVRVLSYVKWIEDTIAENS

[6] = biological target: T2, Kallikrein-5 (Homo sapiens, UniProt Q9Y337); experiment: Inhibition of recombinant human C-terminal 10His-tagged KLK5 (67 to 293 residues) expressed in mouse NS0 cells using fluorogenic Boc-VPR-AMC peptide as substrate after 5 mins by fluorescence based assay; how it was run: as §1
T2 sequence (Q9Y337 whole entry): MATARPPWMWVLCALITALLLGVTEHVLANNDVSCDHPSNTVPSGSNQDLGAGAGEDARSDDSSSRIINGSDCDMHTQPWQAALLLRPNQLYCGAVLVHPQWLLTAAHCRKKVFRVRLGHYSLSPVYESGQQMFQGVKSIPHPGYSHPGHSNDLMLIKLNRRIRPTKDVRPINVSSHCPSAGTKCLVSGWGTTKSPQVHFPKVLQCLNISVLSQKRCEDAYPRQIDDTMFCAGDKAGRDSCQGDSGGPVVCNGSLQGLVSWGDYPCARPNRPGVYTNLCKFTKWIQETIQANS

[7] = biological target: T3, Kallikrein-12 (Homo sapiens, UniProt Q9UKR0); experiment: Inhibition of recombinant human C-terminal 10His-tagged KLK12 (18 to 248 residues) expressed in mouse NS0 cells using fluorogenic Boc-VPR-AMC peptide as substrate by fluorescence based assay; how it was run: as §1
T3 sequence (Q9UKR0 whole entry): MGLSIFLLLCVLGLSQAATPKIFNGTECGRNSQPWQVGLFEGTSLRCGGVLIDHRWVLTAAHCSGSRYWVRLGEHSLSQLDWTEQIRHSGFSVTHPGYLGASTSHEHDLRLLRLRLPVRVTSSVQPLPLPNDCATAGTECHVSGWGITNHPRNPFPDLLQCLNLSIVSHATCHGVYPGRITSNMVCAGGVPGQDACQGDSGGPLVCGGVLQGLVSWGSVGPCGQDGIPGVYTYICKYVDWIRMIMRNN

[8] = biological target: T4, Kallikrein-13 (Homo sapiens, UniProt Q9UKR3); experiment: Inhibition of recombinant human C-terminal polyHis-tagged KLK13 (1 to 262 residues) expressed in HEK293 cells using fluorogenic Boc-VPR-AMC peptide as substrate by fluorescence based assay
T4 sequence (Q9UKR3 whole entry): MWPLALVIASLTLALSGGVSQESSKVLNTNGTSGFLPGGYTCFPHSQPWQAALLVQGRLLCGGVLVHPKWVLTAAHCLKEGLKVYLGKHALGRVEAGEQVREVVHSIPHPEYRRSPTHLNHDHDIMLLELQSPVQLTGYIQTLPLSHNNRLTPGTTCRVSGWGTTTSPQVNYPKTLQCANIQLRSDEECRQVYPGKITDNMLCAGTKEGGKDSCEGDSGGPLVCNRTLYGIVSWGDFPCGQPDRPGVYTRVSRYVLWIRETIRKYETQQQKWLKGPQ
How it was run: (§2)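 Panel of human serine proteases. Substrates and assay conditions followed each supplier's recommendations. Peptides were first screened at 50 μM. Where inhibition was detectable, hydrolytic activity was measured across a range of peptide concentrations. Ki was obtained by fitting to the tight-binding inhibitor rate equation.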

[9] = biological target: Plasminogen (Homo sapiens, UniProt P00747); experiment: Inhibition of recombinant human plasmin using fluorogenic D-AFK-ANSNH-iC4H9.2HBr peptide as substrate by fluorescence based assay; how it was run: as §2
Plasminogen, sequence (P00747 97-580 limits assumed): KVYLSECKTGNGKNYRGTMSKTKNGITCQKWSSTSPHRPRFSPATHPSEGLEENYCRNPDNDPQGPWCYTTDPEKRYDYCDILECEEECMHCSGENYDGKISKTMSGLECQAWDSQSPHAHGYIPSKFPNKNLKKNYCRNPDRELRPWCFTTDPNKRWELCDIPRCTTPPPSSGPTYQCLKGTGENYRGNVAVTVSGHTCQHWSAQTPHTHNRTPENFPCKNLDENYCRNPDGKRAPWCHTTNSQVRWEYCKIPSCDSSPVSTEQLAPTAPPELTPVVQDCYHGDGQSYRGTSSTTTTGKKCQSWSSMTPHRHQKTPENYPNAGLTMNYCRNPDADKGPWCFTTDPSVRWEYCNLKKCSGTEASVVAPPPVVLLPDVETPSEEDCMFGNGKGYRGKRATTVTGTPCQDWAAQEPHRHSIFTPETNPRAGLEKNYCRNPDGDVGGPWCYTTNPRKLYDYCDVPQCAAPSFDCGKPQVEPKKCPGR
Plasminogen, sequence (P00747 581-810 limits assumed): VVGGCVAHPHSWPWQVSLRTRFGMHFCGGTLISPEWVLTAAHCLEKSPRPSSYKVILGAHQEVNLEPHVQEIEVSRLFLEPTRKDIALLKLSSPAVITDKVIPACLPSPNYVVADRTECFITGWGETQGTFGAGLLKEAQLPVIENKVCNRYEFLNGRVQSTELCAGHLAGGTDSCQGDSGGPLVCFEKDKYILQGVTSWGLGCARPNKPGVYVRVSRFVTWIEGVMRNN

[10] = biological target: Coagulation factor XI (Homo sapiens, UniProt P03951); experiment: Inhibition of human factor 11a using fluorogenic peptide as substrate by fluorescence based assay; how it was run: as §1
Coagulation factor XI, sequence (P03951 19-387 limits assumed): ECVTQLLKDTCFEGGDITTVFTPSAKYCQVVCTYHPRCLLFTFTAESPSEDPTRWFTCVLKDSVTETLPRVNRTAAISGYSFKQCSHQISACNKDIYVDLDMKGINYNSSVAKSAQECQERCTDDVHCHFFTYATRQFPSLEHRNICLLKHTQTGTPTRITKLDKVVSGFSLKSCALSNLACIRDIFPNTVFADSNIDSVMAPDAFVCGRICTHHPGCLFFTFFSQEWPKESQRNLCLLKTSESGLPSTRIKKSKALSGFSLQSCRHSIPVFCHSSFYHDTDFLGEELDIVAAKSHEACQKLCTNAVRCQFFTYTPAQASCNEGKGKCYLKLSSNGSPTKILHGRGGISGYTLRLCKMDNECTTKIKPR
Coagulation factor XI, sequence (P03951 388-625 limits assumed): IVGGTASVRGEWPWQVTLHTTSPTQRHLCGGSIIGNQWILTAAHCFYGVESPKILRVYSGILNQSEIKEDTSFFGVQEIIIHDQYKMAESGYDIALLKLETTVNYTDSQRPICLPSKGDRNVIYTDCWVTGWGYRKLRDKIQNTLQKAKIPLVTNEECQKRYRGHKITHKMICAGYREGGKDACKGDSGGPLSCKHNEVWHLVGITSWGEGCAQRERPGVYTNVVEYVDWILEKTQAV

[11] = biological target: T5, Coagulation factor VII (Homo sapiens, UniProt P08709); experiment: Inhibition of human factor 7a using fluorogenic peptide as substrate by fluorescence based assay; how it was run: as §1
T5 sequence (P08709 whole entry): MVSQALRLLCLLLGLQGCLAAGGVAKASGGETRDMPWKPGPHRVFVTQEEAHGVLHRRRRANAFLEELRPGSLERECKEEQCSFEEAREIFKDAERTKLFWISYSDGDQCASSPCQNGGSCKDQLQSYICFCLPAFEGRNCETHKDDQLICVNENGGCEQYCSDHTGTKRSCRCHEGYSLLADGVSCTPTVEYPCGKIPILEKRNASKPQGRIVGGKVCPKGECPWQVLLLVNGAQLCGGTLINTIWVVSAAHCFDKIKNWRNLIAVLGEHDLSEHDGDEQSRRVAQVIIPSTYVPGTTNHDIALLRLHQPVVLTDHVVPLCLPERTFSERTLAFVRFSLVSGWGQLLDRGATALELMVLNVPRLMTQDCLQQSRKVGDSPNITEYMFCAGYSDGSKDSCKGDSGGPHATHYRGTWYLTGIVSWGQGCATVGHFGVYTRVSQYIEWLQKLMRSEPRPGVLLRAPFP

SMILES: CC[C@H](C)[C@@H]1NC(=O)[C@H](CC(=O)O)NC(=O)[C@@H]2CCCN2C(=O)[C@H](Cc2ccc(O)cc2)NC(=O)[C@H](Cc2ccc(O)cc2)NC(=O)[C@H](C(C)C)NC(=O)[C@@H]2CSCc3cc(cc(c3)CSC[C@@H](C(=O)N[C@@H](C)C(=O)N(C)CC(=O)N(C)CC(=O)N(C)CC(=O)N[C@H](CCCNC(=N)N)C(=O)N[C@H](CCCNC(=N)N)C(=O)O)NC1=O)CSC[C@H](NC(C)=O)C(=O)N[C@@H](CO)C(=O)N[C@@H](Cc1ccccc1)C(=O)N1CCC1C(=O)N[C@@H](Cc1ccc(O)cc1)C(=O)N[C@@H](CCCCNC(=N)N)C(=O)N2 (stereo partly drawn)
- Ki [1]: > 50 µM
- Ki [2]: 0.00086 µM
- Ki [3]: 2.65 µM
- Ki [4]: 0.022 µM
- Ki [5]: 50 µM
- Ki [6]: 0.8 µM
- Ki [7]: > 50 µM
- Ki [8]: 0.82 µM
- Ki [9]: > 50 µM
- Ki [10]: 0.5 µM
- Ki [11]: > 50 µM

SMILES: CC(=O)N[C@H]1CSCc2cc3cc(c2)CSC[C@H](NC(=O)[C@H](CCCCNC(=N)N)NC(=O)[C@H](Cc2ccc(O)cc2)NC(=O)[C@@H]2CCN2C(=O)[C@H](Cc2ccccc2)NC(=O)[C@H](CO)NC1=O)C(=O)N[C@@H](C)CN[C@@H](Cc1cnc[nH]1)C(=O)N[C@@H](CCC(N)=O)C(=O)N[C@@H](CC(=O)O)C(=O)N[C@@H](CC(C)C)C(=O)N[C@H](C(=O)O)CSC3
- Ki [1]: > 50 µM
- Ki [2]: 0.0027 µM
- Ki [3]: 3.4 µM
- Ki [4]: 0.08 µM
- Ki ([5]; hek293): > 50 µM
- Ki [6]: > 50 µM
- Ki [7]: > 50 µM
- Ki ([8]; hek293): > 50 µM
- Ki [9]: > 50 µM
- Ki [10]: > 50 µM
- Ki [11]: > 50 µM

SMILES: CC(=O)N[C@H]1CSCc2cc3cc(c2)CSC[C@H](C(=O)N[C@@H](C)C(=O)N(C)CC(=O)N(C)CC(=O)N(C)CC(=O)N[C@H](CCCNC(=N)N)C(=O)N[C@H](CCCNC(=N)N)C(=O)O)NC(=O)[C@H](CC(C)C)NC(=O)[C@@H]2CCCN2C(=O)[C@H](C)NC(=O)[C@H](CC(=O)O)NC(=O)[C@H](Cc2c[nH]c4ccccc24)NC(=O)[C@@H]2CCCN2C(=O)[C@H](CSC3)NC(=O)[C@H](Cc2c[nH]c3ccccc23)NC(=O)[C@@H]2CCCN2C(=O)[C@H](CC(N)=O)NC(=O)[C@H](Cc2c[nH]c3ccccc23)NC(=O)[C@H]([C@@H](C)O)NC(=O)[C@H](CC(N)=O)NC1=O
- Ki [1]: > 50 µM
- Ki [2]: 0.0031 µM
- Ki [3]: 1.45 µM
- Ki [4]: 0.5 µM
- Ki ([5]; hek293): > 50 µM
- Ki [6]: 50 µM
- Ki [7]: > 50 µM
- Ki ([8]; hek293): > 50 µM
- Ki [9]: > 50 µM
- Ki [10]: > 50 µM
- Ki [11]: > 50 µM
